Screening data as filed in PubChem.
Only some compounds are listed: those with a hit (about 1.5% of all), similar ones and a draw of the others.
UCH37 DUB inh: inhibitors of human deubiquitinating enzyme UCH37. inhibition, % (test concentration not listed). Q9Y5K5. hit rate 0.33% among 330,000. AID 588478. purified proteasome/UCH37, Ub-AMC cleavage fluorescence;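 active = mean inhibition over replicate wells above about 20%, limit read from the data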;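 also: 0% = compound-free wells with enzyme and 100% = wells lacking proteasome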
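Material: Human UCH37 enzyme supplied as purified proteasome complex | Schedule: 30 min compound-proteasome preincubation then 25 min substrate reaction, room temperature | Detection: AMC fluorescence from Ub-AMC cleavage, excitation 355 nm, emission 460 nm | Benchmarks: Wells without proteasome as full block, compound-free enzyme plus substrate as uninhibited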
UBC13 polyUb: inhibitors of human UBC13 polyubiquitin chain formation | P61088 | TR-FRET | inhibition, % at 20 µM | hit rate 0.47% among 330,000 | AID 485273; in the data active = inhibition above about 45%, passing the limit was not always enough
Apaf1 inhib: inhibitors of human Apaf-1 apoptosome | O14727 | reconstituted apoptosome caspase-3 activity, DEVD-Rh110 fluorescence | inhibition, % at 20 µM | hit rate 0.71% among 330,000 | AID 489030; active = inhibition of at least 40% at 20 µM;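 also: plate controls were DMSO wells for no effect and DEVD-CHO caspase inhibitor wells for full effect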
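System: Apoptosome proteins | Medium: Hepes pH 7.5 with detergent and BSA | Also added: Cytochrome c trigger plus (Z-DEVD)2-Rh110 caspase-3 substrate | Incubation: 30 min compound preincubation, 50 min activation, room temperature | Detection: Rhodamine 110 fluorescence at Ex 480/Em 540 nm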
PREPL inh: human PREPL enzyme inhibition; recombinant PREPL, fluorescence polarization activity-based probe; AID 2751; hit rate 0.68% among 320,000; Q4J6C6; inhibition, % at 5.96 µM;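 also: 0% = enzyme with DMSO and 100% = wells lacking enzyme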
Target sequence (Q4J6C6 whole entry, looked up): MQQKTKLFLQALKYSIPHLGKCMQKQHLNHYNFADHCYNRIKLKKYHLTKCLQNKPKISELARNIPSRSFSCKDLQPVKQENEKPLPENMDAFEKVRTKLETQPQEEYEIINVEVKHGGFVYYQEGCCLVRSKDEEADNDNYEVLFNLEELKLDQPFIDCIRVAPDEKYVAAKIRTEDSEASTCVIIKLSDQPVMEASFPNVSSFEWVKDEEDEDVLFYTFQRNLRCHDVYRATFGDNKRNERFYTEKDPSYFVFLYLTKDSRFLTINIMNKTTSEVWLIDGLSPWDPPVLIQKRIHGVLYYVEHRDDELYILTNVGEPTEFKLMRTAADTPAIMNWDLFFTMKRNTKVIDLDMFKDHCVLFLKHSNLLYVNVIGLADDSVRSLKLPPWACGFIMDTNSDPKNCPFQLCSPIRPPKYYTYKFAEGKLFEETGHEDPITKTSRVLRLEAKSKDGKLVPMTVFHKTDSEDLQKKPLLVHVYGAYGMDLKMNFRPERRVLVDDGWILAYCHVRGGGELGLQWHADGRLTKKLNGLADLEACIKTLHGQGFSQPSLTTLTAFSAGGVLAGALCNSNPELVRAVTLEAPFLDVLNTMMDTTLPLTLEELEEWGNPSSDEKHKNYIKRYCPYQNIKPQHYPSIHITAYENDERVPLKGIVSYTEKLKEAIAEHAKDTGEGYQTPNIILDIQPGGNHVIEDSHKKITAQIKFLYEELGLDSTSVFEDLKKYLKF
PREPL inh cf: confirmation of human PREPL enzyme inhibitors; shares compounds with PREPL inh; recombinant PREPL, fluorescence polarization activity probe; AID 2803; hit rate 67% among 2,000; inhibition, % at 5.96 µM;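 also: 0% = protein with DMSO and 100% = wells lacking protein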
The depositor's hits bear a star; i = inactive; · = no result shown. Rule as the data show it, unless noted: active = inhibition above about 43%; inactive = the rest.

SMILES | UCH37 DUB inh | UBC13 polyUb | Apaf1 inhib | PREPL inh | PREPL inh cf
CC1CCCN(Cc2c(O)ccc3c(=O)c(-c4nc5ccccc5s4)c(N)oc23)C1 (stereo not drawn) | -131.2 | 19.5 | 16.3 | 64.6* | 62.1*
Cc1ccc(NS(=O)(=O)c2ccc(C(=O)Nc3nncs3)cc2)cc1 | 4.3 | -4.3 | 0.8 | 45.2* | 8.2
COc1ccc(CNC(=O)c2c(N)n(CCCN3CCOCC3)c3nc4ccccc4nc23)cc1 | -265.9 | 31.1 | 87.3* | 69.5* | 50.3*
CC1(C)CCCN(Cc2c(O)ccc3c(=O)c(-c4nc5ccccc5s4)c(N)oc23)C1 | -202.3 | 2.7 | -8.7 | 43.6* | 38.0
CCCCCC[N+](C)(C)CCSSCC[N+](C)(C)CCCCCC | 13.8 | 14.8 | -37.3 | -7.6 | ·
O=C(O)c1cccc(Nc2ccc([N+](=O)[O-])c3nonc23)c1 | 24.0* | -211.8 | 16.8 | -7.5 | ·
Nc1cnc(Br)cc1Br | 5.1 | 10.9 | -6.0 | 8.9 | ·
CC1=NN(c2ccc(Cl)cc2)C(=O)C1C(c1cccc(O)c1)c1c(C)[nH]n(-c2ccc(Cl)cc2)c1=O (stereo not drawn) | -4.0 | -28.4 | 85.0* | 9.1 | ·
O=C(C1=C[C@@H](c2ccc(C(F)(F)F)cc2)C[C@@H](OCc2ccc(CO)cc2)O1)N1CCOCC1 | 1.2 | 10.3 | 10.0 | 55.2* | 48.4*
O=C(CCC1N=C2c3ccccc3N=C(SCc3ccc(F)cc3)N2C1=O)NCc1ccco1 (stereo not drawn) | -25.4 | 6.3 | 22.6 | 30.8 | ·
Cc1ccc(NC(=O)Cn2c(-c3ccc(F)cc3)cnc2SCC(=O)Nc2c(C)cccc2C)cc1 | 1.5 | -7.4 | 9.2 | 47.3* | 12.7
CC(=NNc1nc(N2CCOCC2)nc(N2CCOCC2)n1)c1cccc([N+](=O)[O-])c1 | 2.5 | · | · | · | ·
N#Cc1c(SCc2ccccc2)nc(N2CCOCC2)c2c1CCCC2 | -0.1 | 10.2 | 5.6 | 14.1 | ·
Cc1ccccc1OCc1nnc(SCC(=O)Nc2ccc(N3CCOCC3)c(Cl)c2)n1C | 3.7 | -0.5 | 9.5 | 50.9* | 57.7*
CC1=CC(C)(C)Nc2ccc(OC(=O)CCN3C(=O)c4ccccc4C3=O)cc21 | -7.8 | 4.7 | 17.6 | 79.1* | 78.3*
COC(=O)c1c(N)n(CCCN2CCOCC2)c2nc3ccccc3nc12 | i | -1.5 | -71.9 | 8.9 | ·
COc1ccc(C(=O)Cn2nc(CNc3ccc(Br)cc3)[n+]3c2CCCCC3)cc1 | 4.8 | 12.5 | 6.8 | 28.8 | ·
O=[N+]([O-])c1ccc(-c2ccc(C=NO)o2)cc1 | 7.2 | · | · | · | ·
CC1=CCC(C(C)(C)NC(=O)c2ccccc2)CC1=NO (stereo not drawn) | -0.2 | · | · | · | ·
CC(C)=CC(=O)Nc1nnc(C)s1 | 28.1* | 8.0 | -10.2 | 0.4 | ·
COc1ccc(-c2[nH]nc3c2C(c2ccsc2)C(C#N)=C(N)O3)cc1 (stereo not drawn) | 0.4 | 4.2 | -8.1 | 89.3* | -14.7
COc1cccc2cc(C(=O)NCc3ccccc3)c(=N)oc12 | 0.7 | -8.1 | 31.9 | 1.0 | ·
Nc1nonc1-n1nnc(C(=O)NN=CC2CCCCC2)c1-c1ccccc1 | 0.7 | · | · | · | ·
O=C(COc1ccc(Cl)cc1)Nc1cc2c3c(c1)CC(=O)N3CCC2 | 3.5 | 1.5 | 15.4 | 46.5* | 34.9
CC(=NOCC(=O)Nc1ccc(F)c(F)c1F)c1cc2ccccc2o1 | 1.1 | · | · | · | ·
SMILES | UCH37 DUB inh | UBC13 polyUb | Apaf1 inhib | PREPL inh | PREPL inh cf
Cc1ccc(NC(=S)Nc2ccc3nc(-c4ccccn4)c(-c4ccccn4)nc3c2)cc1C | -0.3 | · | · | 43.6* | 37.3
CC(=O)[C@@H]1[C@@H]2C(=O)N(c3ccc(F)c(Cl)c3)C(=O)[C@@H]2C2c3ccccc3C=CN21 (stereo partly drawn) | · | -18.1 | 71.9* | -1.4 | ·
N#CC(=NNc1cccc2ccccc12)c1nnc2n1CCCCC2 | 3.9 | · | · | · | ·
CCCOc1ccc(-c2c(C(=O)NN=CC3CCCCC3)nnn2-c2nonc2N)cc1 | 3.1 | · | · | · | ·
CC[n+]1c(/C=C/N(C)c2ccccc2)oc2ccccc21 | 20.5* | 1.4 | -1.7 | 14.4 | ·
COc1cc(NC(=O)C[n+]2ccc(C(=O)c3ccccc3)cc2)cc(OC)c1 | 5.4 | -1.7 | 5.2 | 49.2* | 34.2
Cc1ccc(C(=O)N(C)Cc2ccccc2)cc1S(=O)(=O)N1CCOCC1 | -1.5 | 11.0 | -2.4 | 6.6 | ·
O=C(CCC1N=C2c3ccccc3N=C(SCc3ccc(Cl)cc3)N2C1=O)NCc1ccco1 (stereo not drawn) | -16.0 | 14.7 | 40.8* | 39.0 | ·
COc1ccc(C=NNC(=O)C2CCN(c3ncc(C(F)(F)F)cc3Cl)CC2)cc1 | 5.8 | · | · | · | ·
COC(=O)CCC(=O)OC1(C)C(=O)C=C2C=C(C3CC3)N(Cc3ccc(OC)cc3)C=C2C1=O (stereo not drawn) | -0.4 | -43.2 | 35.4 | 59.4* | 43.0
CC(=NNc1ccc(F)cc1F)c1ccc(Br)s1 | 3.2 | · | · | · | ·
COc1cc(C2NCCc3c2[nH]c2ccccc32)ccc1OC(C)C (stereo not drawn) | · | 15.3 | -2.0 | 44.0* | 40.8
Cc1ccc2cc(C(c3nnnn3CC3CCCO3)N3CCc4ccccc4C3)c(=O)[nH]c2c1 (stereo not drawn) | 1.7 | -19.9 | 87.3* | 18.7 | ·
Cc1cccc(N(C(=O)c2snc(C(N)=O)c2N)C(C(=O)NC2CCCC2)c2ccncc2)c1 (stereo not drawn) | -63.8 | 25.1 | 4.4 | -4.4 | ·
O=C(NN=Cc1ccccc1Br)C1CC1 | 0.7 | · | · | · | ·
COc1ccc(CCNC(=O)c2cc3c(=O)n4cccc(C)c4nc3n(CCCN3CCOCC3)c2=N)cc1 | · | 4.2 | 6.1 | 53.4* | 56.4*
CCCCCCSc1ccc(-c2nc3cc(C)ccn3c2NC2CCCCC2)cc1 | -405.5 | 18.9 | 46.6* | 14.5 | ·
COc1cc(NC(=O)Cc2ccccc2)cc(OC)c1 | 1.6 | 7.3 | 10.1 | 3.3 | ·
COc1ccc(CN(C)C(=O)c2cc(S(=O)(=O)N3CCCCCC3)ccc2OC)cc1OC | -0.1 | 2.3 | 32.7 | 9.8 | ·
COc1ccc(C2SCC(=O)N2CCCN(C)C)cc1 (stereo not drawn) | 33.9* | -2.4 | 5.2 | -0.2 | ·
CC(=NNC(=O)c1ccc(Cl)c(Cl)c1)c1ccc(Br)s1 | -33.0 | · | · | · | ·
COc1ccccc1CNC(=O)Cc1csc(NC(=O)Nc2ccccc2OC)n1 | 4.7 | 1.3 | 22.7 | -17.2 | ·
COc1ccnc2c1c(=O)n(Cc1c(F)cccc1Cl)c(=O)n2C | -3.1 | 9.4 | 2.6 | 9.2 | ·
COc1ccc(CN2CCN(c3cc(C)nc4c5c(C)cc(C)nc5nn34)CC2)cc1F | -216.7 | 15.0 | 18.3 | 46.2* | 34.2
O=[N+]([O-])c1cc(S(=O)(=O)Nc2ccc(Cl)cc2)ccc1NN=Cc1ccncc1 | 6.2 | · | · | · | ·
CCC(CO)Oc1cc(NCc2ccccc2F)c2ncn(C(C)C)c2c1 (stereo not drawn) | 0.0 | -4.7 | 14.4 | 35.0 | ·
CN(/C=C/C(=C/C=[N+](C)c1ccccc1)OCCCS(=O)(=O)[O-])c1ccccc1 | 21.1* | -39.9 | -0.5 | 0.8 | ·
O=C(CCC(=O)Nc1ccc(Br)cc1)NN=Cc1ccc(F)cc1 | 1.8 | · | · | · | ·
